# A selection: hits, their analogues and other compounds. The true share with any hit is near 4.5%.
# OX1R antag-1 = antagonists of human orexin 1 receptor | CHO/OX1R cells, Fluo-8 calcium fluorescence, orexin A | inhibition, % at 5 µM | actives 0.43% (n = 330,000) | AID 434989;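 active = inhibition above its plate's threshold, mean inhibition of all tested compounds on the plate plus 3 SD, cut at about 37% in these data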;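 also: 0% = orexin A challenge wells and 100% = SB-334867-A antagonist wells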
# GPR7 antagonist = antagonists of human GPR7 (neuropeptides B/W receptor 1). P48145. GPR7-expressing cells, fluorescence antagonist assay. inhibition, % at 4.4 µM. actives 1.1% (n = 290,000); in the data active = inhibition above about 16%, passing the limit was not always enough;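 also: cells stimulated with the agonist NPW; 0% = agonist with vehicle and 100% = vehicle without agonist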
# Target sequence (P48145 whole entry, looked up): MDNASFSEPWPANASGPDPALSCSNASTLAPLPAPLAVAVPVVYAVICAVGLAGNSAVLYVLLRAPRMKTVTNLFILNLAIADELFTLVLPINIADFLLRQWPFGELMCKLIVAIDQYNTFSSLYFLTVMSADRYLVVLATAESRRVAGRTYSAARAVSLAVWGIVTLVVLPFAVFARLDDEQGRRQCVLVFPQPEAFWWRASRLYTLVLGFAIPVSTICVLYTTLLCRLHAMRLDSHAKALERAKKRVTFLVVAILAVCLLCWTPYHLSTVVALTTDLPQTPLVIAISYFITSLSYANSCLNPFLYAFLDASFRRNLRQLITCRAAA
# TAAR1 antag = antagonists of human TAAR1. inhibition, % at 3 µM. CHO RD-HGA16 TAAR1, Fluo-8 calcium fluorescence, antagonist. Q96RJ0. actives 1.5% (n = 360,000);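 active = inhibition above a per-plate cutoff, the mean inhibition of test compounds on that plate plus 3 SD, cut at about 49% in these data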;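 also: 0% = DMSO plus EC80 beta-PEA response and 100% = DMSO alone without agonist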
# Target sequence (Q96RJ0 whole entry, looked up): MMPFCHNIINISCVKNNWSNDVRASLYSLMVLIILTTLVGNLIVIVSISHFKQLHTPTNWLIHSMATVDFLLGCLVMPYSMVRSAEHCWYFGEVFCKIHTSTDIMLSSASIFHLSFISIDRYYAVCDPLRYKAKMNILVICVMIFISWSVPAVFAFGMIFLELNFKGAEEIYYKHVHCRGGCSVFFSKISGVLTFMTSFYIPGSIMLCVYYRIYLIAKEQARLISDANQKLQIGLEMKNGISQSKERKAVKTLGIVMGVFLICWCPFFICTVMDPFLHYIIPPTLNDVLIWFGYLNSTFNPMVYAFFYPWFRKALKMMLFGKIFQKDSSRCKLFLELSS
#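 System: RD-HGA16 CHO cells with stable hTAAR1 and Gα16 | Probe or stimulus: EC80 β-phenethylamine stimulus | Dosing: 3 µM, single point | Times: Dye loading 75 min at 37 °C, then 30 min room temperature | Measured by: Fluo-8 calcium-sensitive fluorescence | Read-out basis: % inhibition of agonist calcium response | Replicates: n of 1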
# OX1R antag-2 = antagonists of human orexin 1 receptor (OX1R); AID 485270; OX1R-expressing cells, FRET antagonist read-out; inhibition, % at 6.6 µM; O43613; actives 1.8% (n = 330,000); in the data active = inhibition mostly above about 38%, no sharp cut-off; inactive = mostly below about 40%;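 also: 0% = agonist challenge alone and 100% = reference antagonist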
# TAAR1 ag = human TAAR1 agonism; activation, % at 3 µM; CHO RD-HGA16 TAAR1, Fluo-8 calcium fluorescence; vehicle wells 0%, saturating PEA agonist 100%; AID 624467; actives 0.99% (n = 360,000); Q96RJ0;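 active = activation above the mean activation of all test compounds in the run plus 3 SD, cut at about 38% in these data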
#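 Signal – calcium-sensitive Fluo-8 signal, excitation 470-495, emission 515-575 nm · System – RD-HGA16 (CHO) cells co-expressing Gα16 and hTAAR1 · Incubation – 17-24 h seeding, 75 min 37 °C dye, 30 min RT · Compound dosing – 3 µM single concentration · Repeats – no replicates (n 1)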
# CHO parental Ca = counter-screen: ATP calcium response change in parental CHO cells | actives 0.63% (n = 330,000) | AID 463079 | parental CHO-K1, ATP-induced calcium, Fluo-8 fluorescence | inhibition, % at 5.6 µM;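 active = inhibition above that plate's mean sample inhibition plus 3 SD, cut at about 26% in these data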;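 also: 0% = ATP-challenged DMSO wells and 100% = DMSO wells without ATP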
#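 material = parental CHO cells | also added = ATP as calcium-mobilizing challenge | dosing = single point at 5.6 µM | detection = intracellular calcium via Fluo-8 no-wash fluorescent dye | read-out = % inhibition | benchmarks = low control ATP plus DMSO, high control DMSO only | repeats = one well per compound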
# * = called active by the depositor; · = no result shown.
SMILES,OX1R antag-1,GPR7 antagonist,TAAR1 antag,OX1R antag-2,TAAR1 ag,CHO parental Ca
O=S(=O)(Nc1ccncc1Cl)c1cc(Cl)ccc1Cl,-11.4,20.3*,1.8,36.7,0.7,10.2
CCC1Sc2ccc(S(=O)(=O)Nc3ccc(OC)c(OC)c3)cc2NC1=O (stereo not drawn),46.4*,10.5,11.1,24.4,10.7,44.7*
CNS(=O)(=O)c1cc(Nc2ncnc3sccc23)ccc1C,18.7,8.8,7.2,62.7*,4.5,3.9
CC(C)[C@H](NC(=O)OCc1ccccc1)C(=O)OCC(=O)NCCc1ccccc1,-14.9,-8.6,15.5,24.3,9.6,-11.1
Cn1cc(/C=C/c2cc[n+](C)cc2)c2cc(F)ccc21,-7.6,-14.9,·,44.0*,·,-7.3
COC(=O)C1CCN(C(=O)CN2C(=O)NC3(CCC(C)CC3)C2=O)CC1 (stereo not drawn),-8.3,·,-32.7,4.8,4.3,-13.3
COc1cc(/C=C2\SC(=S)N(NS(=O)(=O)c3ccccc3)C2=O)ccc1O,23.7,-8.8,0.2,47.0,16.5,44.1*
CC(=O)c1c(C)n(-c2cccc(Cl)c2)c2ccc(O)cc12,-18.3,15.4,51.1*,26.2,4.2,-14.2
O=C(CN1C(=O)NC(Cc2ccccc2)C1=O)Nc1ccc(F)c(Cl)c1 (stereo not drawn),-23.5,·,6.2,9.8,12.7,-24.2
COc1ccccc1C(=O)NC1CCCc2ccccc21 (stereo not drawn),-36.5,-20.5,-12.3,25.5,-0.6,-22.1
C[C@H]1COc2cc(N3CCOCC3)ccc2S(=O)(=O)N1,·,·,12.4,·,1.1,·
O=C(c1ccc(F)cc1)C1CCN(CCCn2c(=O)[nH]c3ccccc32)CC1,·,·,0.4,·,0.6,·
N#Cc1ccccc1S(=O)(=O)N1CCC(C(=O)NCc2ccccc2CN2CCCC2)CC1,-25.9,·,-25.3,3.9,4.3,-22.0
CCOc1ccc(Cl)cc1S(=O)(=O)N1CCC(C(=O)NCc2ccco2)CC1,-0.3,-3.8,5.6,13.6,1.2,-14.0
CC(C)[C@H](CO)NC(=O)[C@H]1O[C@@H](n2ccc(=O)[nH]c2=O)[C@H](O)[C@@H]1O,·,·,-4.7,·,1.0,·
O=c1c2ccccc2oc2ccccc12,·,·,-10.9,·,-0.5,·
O=C(CCl)N(c1ccc(Cl)cc1)c1c[nH]c2ccccc12,4.7,6.3,25.7,-2.0,39.1*,-0.3
CN(CC(=O)N1CCCCC1)S(=O)(=O)c1cccc2cccnc12,-13.9,-6.2,-7.2,10.1,2.2,-4.8
CN(c1ccccc1)S(=O)(=O)c1cccc(NC(=O)c2ccc(Cl)c([N+](=O)[O-])c2)c1,62.0*,·,36.2,43.6*,17.8,64.3*
COc1ccc(N2CCN(c3ccc(C(N)=O)cc3[N+](=O)[O-])CC2)cc1,-11.7,-2.7,16.1,44.8,4.3,5.0
c1ccc(-n2nnnc2-c2cnc(-c3ccncc3)nc2-c2cccs2)cc1,20.8,-13.9,7.2,46.5*,-2.3,-10.6
Cc1nc2ccccc2cc1OCc1ccccc1,7.4,-2.8,12.2,27.3,21.4,37.0*
O=C(OCC(=O)N1CCC(c2ccccc2)=N1)c1ccc([N+](=O)[O-])s1,-26.8,·,8.4,61.0*,2.4,-17.2
O=c1nc2n(c3ccc([N+](=O)[O-])cc13)CCCCC2,0.1,-3.2,-0.3,58.6*,6.2,-2.5
CCc1nc(SCC(=O)c2ccc3c(c2)OCCO3)c2ccccc2n1,4.9,-4.0,31.9,57.7*,12.5,-27.2
SMILES,OX1R antag-1,GPR7 antagonist,TAAR1 antag,OX1R antag-2,TAAR1 ag,CHO parental Ca
COc1cc(CN(CC(C)C)S(=O)(=O)c2ccccc2Br)cc(OC)c1,34.6,·,10.1,33.5*,2.4,-19.9
COC(=O)[C@]12C[C@H](CC(=O)NCc3ccc(OC)c(OC)c3)C(=O)N(CCC3=CCCCC3)C1=C[C@H](C(C)(C)C)O[C@@H]2C,·,·,-19.3,·,-0.2,·
CN(Cc1ccccc1)C(=O)c1cccc(NC(=O)Cc2cccc(NC(=O)C3CCN(C(=O)CCc4ccccc4)CC3)c2)c1,·,·,-2.9,·,5.5,·
O=C(NCc1csc2ccccc12)Nc1cc(Cl)cc(Cl)c1,5.4,-12.2,-6.4,52.5*,20.6,5.5
CSc1ccccc1NC(=O)c1cc(-c2ccco2)on1,-6.5,-2.1,-1.3,65.9*,6.6,-1.5
CN[C@@H](CO)C(=O)NC[C@H]1O[C@@H](n2cnc3c(=O)[nH]c(N)nc32)[C@H](O)[C@@H]1O,·,·,8.1,·,0.4,·
CC(C)=CC1C(C(=O)NCCc2ccccc2)C1(C)C (stereo not drawn),-24.5,·,-26.1,9.0,2.0,-5.7
COc1ccccc1NS(=O)(=O)c1cccc(NC(=O)CCNC(=O)c2ccccc2OC)c1,34.8,·,57.4*,8.1,10.5,-8.7
COc1ccccc1C(CNc1ncccc1[N+](=O)[O-])N(C)C (stereo not drawn),-12.3,3.9,-7.2,67.2*,1.1,-12.7
CCOc1ccc(S(=O)(=O)N(C)CC(=O)NCc2ccco2)cc1,-12.7,-7.1,-16.3,14.0,2.5,-5.9
O=C1NC[C@@H](CCCCN2C[C@H](Cc3ccc(O)cc3)N(CC3CCCCC3)C(=O)C2=O)N(CC2CCCCC2)C1=O,·,·,3.9,·,25.0,·
O=C(O)/C=C/C(=O)NCc1ccccc1,-0.6,-11.3,0.1,14.7,11.7,2.4
COc1ccc(-n2c(-c3ccccc3)c[n+]3c2CCC3)cc1,9.2,-3.6,-20.8,17.0,7.9,-0.7
Cc1cccnc1CN1CCN(C(=O)c2cc(COc3ccc4ncccc4c3)on2)CC1,49.2*,-9.3,8.5,53.0,9.6,59.5*
CC(=O)c1ccc(N2CCN(C(=S)Nc3ccc(Oc4ccccc4)cc3)CC2)cc1,52.1*,23.7*,43.9,52.0,4.8,45.5*
COc1ccc(C(=O)N2CCCCC2c2cc(C(=O)NCc3ccccc3)no2)cc1 (stereo not drawn),·,·,-1.1,·,5.3,·
OC(c1cc(C(F)(F)F)nc2c(Cl)cc(Cl)cc12)C1CCCCN1 (stereo not drawn),-13.0,45.1*,16.9,7.8,36.9,2.5
CC(C)N1CCCC(C)(C(=O)Nc2nccc3ccccc23)C1 (stereo not drawn),·,·,-11.4,·,1.6,·
Cc1ccc(S(=O)(=O)N2Cc3ccccc3CC2C(=O)NC(C)(C)C)cc1 (stereo not drawn),-18.6,-2.9,-4.6,27.2*,-1.3,-26.2
COc1cc(C)c(NC(=O)COc2ccc3c(c2)CCC3)cc1OC,3.0,·,-4.0,9.8,4.3,-18.1
CCCN1CCC(=NNc2ccc(S(=O)(=O)N(CC)CC)cc2[N+](=O)[O-])CC1,-14.2,-13.5,-11.8,26.5,1.0,2.8
Cn1c2ccccc2c(=O)c2cc(C#Cc3ccc(N)cc3)ccc21,-31.4,7.3,48.6*,57.6*,13.3,-16.7
Fc1ccc(-n2nnnc2-c2cnc(-c3cccs3)nc2C(F)(F)F)cc1,38.5,-15.1,78.9*,83.0*,15.8,50.8*
Cc1ccc(S(=O)(=O)N(C(=O)c2ccco2)c2cc3sc(=O)oc3c3ccccc23)cc1,61.5*,-0.2,-2.6,10.1,0.8,76.0*
